# Screening data from PubChem.
# The list is not random: actives were taken first. Their share in the collection is about 5.9%.
# Pf Dd2 growth: P. falciparum Dd2 growth inhibitors, primary screen, SYBR Green fluorescence, single dose replicates; 72 h; hits give low values; activity change, % at 10 µM; 94,000 tested, 2.3% active; AID 1159554, 2015; in the data active = activity change below about -80%; inconclusive = no clear call, values can overlap the other calls
# T cruzi growth-1: T. cruzi intracellular proliferation inhibitors, primary screen, cell-based, beta-gal Tulahuen parasites, NIH3T3 host, luminescence; T. cruzi beta-gal in NIH3T3, GalScreen luminescence, 90 h; inhibition, % at 8.34 µM; 77,000 tested, 5.9% active; AID 624255, 2012;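 active = mean inhibition above about 93%, with at least 55% of replicates each passing it, limit read from the data, passing the limit was not always enough; inconclusive = only one of those two conditions holds; inactive = neither condition holds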
# IDH1 mut inh: inhibitors of IDH1 R132H reductase, primary screen, biochemical, plate reader, single point | Isocitrate dehydrogenase [NADP] cytoplasmic (Homo sapiens), O75874 | diaphorase/resazurin fluorescence, 60 min | inhibition, % at 10 µM | 70,000 tested, 0.18% active | AID 624101, 2012; in the data active = inhibition above about 34%; inconclusive = no clear call, values can overlap the other calls; inactive = below about 11%;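 also: 0% = DMSO and 100% = no enzyme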
# Target sequence (O75874 whole entry R132H): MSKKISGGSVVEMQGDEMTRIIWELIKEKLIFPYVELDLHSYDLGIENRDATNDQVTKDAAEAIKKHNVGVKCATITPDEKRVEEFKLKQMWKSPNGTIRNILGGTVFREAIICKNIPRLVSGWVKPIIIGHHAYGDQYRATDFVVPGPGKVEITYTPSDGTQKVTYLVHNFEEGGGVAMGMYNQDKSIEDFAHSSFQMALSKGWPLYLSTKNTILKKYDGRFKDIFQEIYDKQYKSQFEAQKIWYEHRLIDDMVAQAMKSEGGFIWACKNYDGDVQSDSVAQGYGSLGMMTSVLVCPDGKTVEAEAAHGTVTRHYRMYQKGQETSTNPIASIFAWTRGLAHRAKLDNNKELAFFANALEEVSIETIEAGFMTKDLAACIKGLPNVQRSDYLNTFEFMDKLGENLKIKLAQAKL
# GASC1 inh: inhibitors of GASC-1 (KDM4C) histone demethylase, primary screen, biochemical, single concentration HTS; Lysine-specific demethylase 4C (Homo sapiens), Q9H3R0; inhibition, % at 12.5 µM; 96,000 tested, 0.15% active; GST-KDM4C 2-372, H3K9me3 peptide, LANCE TR-FRET;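 active = mean replicate inhibition above about 25%, with at least 55% of replicates also reaching it, limit read from the data, passing the limit was not always enough; inconclusive = only one of those two conditions met; inactive = neither condition met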
#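 Compound: one test concentration per compound; Material: GST-GASC-1 enzyme fragment 2-372; Amount: GASC-1 enzyme at 10 nM final in reaction; Also added: H3K9me3 peptide substrate, Fe(II), 2-oxoglutarate; Technique: LANCE TR-FRET; Times: 30 min demethylation and 1 h detection at room temperature.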
# T cruzi growth-2: T. cruzi intracellular proliferation inhibitors, confirmation, cell-based, NIH3T3 host, beta-gal parasite, luminescence, cherry-pick. shares compounds with T cruzi growth-1. T. cruzi beta-gal in NIH3T3, GalScreen luminescence, 90 h. inhibition, % at 8.35 µM. 5,600 tested, 72% active. AID 651739, 2012;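 active = mean replicate inhibition above about 95% and at least 55% of replicates individually reaching it, limit read from the data; inconclusive = only one of the two criteria is met; inactive = neither criterion is met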
# T cruzi growth-3: inhibitors of intracellular T. cruzi replication, confirmation, NIH3T3 host cells, beta-gal parasites, cherry-pick, set 2. AID 651740, 2012. inhibition, % at 2.09 µM. shares compounds with T cruzi growth-1. T. cruzi beta-gal in NIH3T3, GalScreen luminescence, 90 h. 5,600 tested, 21% active;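 active = mean inhibition above about 95%, with at least 55% of replicates also reaching it, limit read from the data; inconclusive = meets just one of the two conditions; inactive = meets neither condition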;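 also: plate controls were neutral control median for no effect and positive control median for full effect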
# 3T3 cytotox: cytotoxicity in mouse NIH/3T3 fibroblasts, confirmation, cytotoxicity control for T. cruzi proliferation inhibitor project, cell-based, cherry-pick, single point; shares compounds with T cruzi growth-1; NIH/3T3 viability, CellTiter-Glo ATP luminescence, 90 h; cytotoxicity (signal decrease), % at 8.35 µM; 5,600 tested, 14% active;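 active = mean signal decrease across replicates above about 35% based on untreated-well scatter, with enough replicates individually passing, limit read from the data; inconclusive = no rule stated though some were filed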;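 also: 0% = median of neutral control wells and 100% = median of positive control wells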
# NIH3T3 tox 2: NIH/3T3 fibroblast cytotoxicity, confirmation, cytotoxicity control, cell-based, cherry-pick, single point, set 2; NIH/3T3 viability, CellTiter-Glo ATP luminescence, 90 h; shares compounds with T cruzi growth-1; inhibition, % at 24.9 µM; 5,600 tested, 56% active;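 active = mean loss of cell viability signal at or above a set limit, and enough replicates individually reaching it; inconclusive = meets only the mean limit or only the replicate share; inactive = meets neither condition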;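 also: 0% = median of neutral control wells and 100% = median of positive control wells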
# * hit, by the source's call; ? = inconclusive; nt = no result given.
SMILES,Pf Dd2 growth,T cruzi growth-1,IDH1 mut inh,GASC1 inh,T cruzi growth-2,T cruzi growth-3,3T3 cytotox,NIH3T3 tox 2
C[C@@H]1CN([C@H](C)CO)S(=O)(=O)c2ccc(-c3ccc(F)cc3)cc2O[C@H]1CN(C)C(=O)C1CCCCC1,-73,53,nt,-2,nt,nt,nt,nt
C[C@H]1CN([C@@H](C)CO)C(=O)c2cc(/C=C/c3ccccc3)cnc2O[C@H]1CN(C)Cc1ccccc1F,-48,116*,0,-1,104*,95,18,41*
CC(=O)N(C)C[C@@H]1Oc2cc(-c3cncnc3)ccc2S(=O)(=O)N([C@H](C)CO)C[C@@H]1C,-7,-6,0,1,nt,nt,nt,nt
C[C@@H]1CN([C@H](C)CO)S(=O)(=O)c2ccc(C#Cc3ccncc3)cc2O[C@H]1CN(C)C(=O)Nc1ccc2c(c1)OCO2,-54,35,nt,13,nt,nt,nt,nt
Cn1cnc(S(=O)(=O)N2CCCCN3[C@H](C2)[C@@H](c2ccc(-c4ccc(F)cc4)cc2)[C@@H]3CO)c1,38,23,nt,0,nt,nt,nt,nt
C[C@@H]1CN([C@@H](C)CO)C(=O)c2cc(NC(=O)Cc3ccccc3)ccc2O[C@@H]1CN(C)Cc1ccc(-c2ccccc2)cc1,15,?,nt,0,111*,59,12,95*
C[C@H](CO)N1C[C@H](C)[C@@H](CN(C)S(=O)(=O)c2ccccc2)Oc2cc(-c3cccc(F)c3)ccc2S1(=O)=O,-28,115*,-1,-1,101*,56,22,29*
COc1ccc(NC(=O)N(C)C[C@H]2Oc3ccc(NC(=O)CCC(F)(F)F)cc3CC(=O)N([C@H](C)CO)C[C@H]2C)cc1,2,43,0,-1,nt,nt,nt,nt
C[C@H](O)C#Cc1ccc([C@H]2[C@@H](CO)N3CCCCN(S(=O)(=O)c4ccccc4)C[C@H]23)cc1,-17,19,nt,0,nt,nt,nt,nt
Cc1cc(C)cc(NC(=O)Nc2ccc3c(c2)C(=O)N(C)[C@H]2CC[C@H](CC(=O)O)O[C@@H]2CO3)c1,4,3,nt,0,nt,nt,nt,nt
C[C@@H]1CN([C@@H](C)CO)C(=O)c2cccc(NC(=O)C3CC3)c2O[C@H]1CN(C)Cc1ccc(C(=O)Nc2ccccc2N)cc1,-54,99*,1,-1,106*,94,-9,6
C[C@H]1CN([C@@H](C)CO)C(=O)c2cccc(NC(=O)c3nc4ccccc4s3)c2O[C@H]1CN(C)Cc1ccc(-c2ccccc2)cc1,-18,102*,3,2,102*,83,25,22
Cc1cc(=O)[nH]c(SCC(=O)Nc2c(C)cccc2C)n1,nt,nt,0,nt,nt,nt,nt,nt
C[C@H]1CN([C@@H](C)CO)S(=O)(=O)c2ccc(-c3ccccc3)cc2O[C@H]1CN(C)CC1CC1,-66,112*,-2,1,81,43,28,79*
C/C=C/c1ccc([C@H]2[C@@H](CO)N3CCCCN(S(=O)(=O)c4ccc(F)cc4)C[C@H]23)cc1,-71,?,nt,-2,108*,39,12,103*
Cc1noc(C)c1S(=O)(=O)Nc1ccc2c(c1)CC(=O)N([C@@H](C)CO)C[C@@H](C)[C@@H](CN(C)Cc1ccccc1)O2,17,72,1,0,nt,nt,nt,nt
COc1ccccc1C#Cc1ccc2c(c1)O[C@@H](CN(C)Cc1ccccc1)[C@H](C)CN([C@@H](C)CO)S2(=O)=O,-66,119*,-3,-4,87,112*,45*,42*
C[C@H](CO)N1C[C@H](C)[C@@H](CN(C)CC2CCCCC2)Oc2ccc(NC(=O)CCC(F)(F)F)cc2C1=O,12,?,nt,nt,46,-21,-7,7
C[C@H]1CCCCO[C@@H](CN(C)S(=O)(=O)c2ccccc2)[C@@H](C)CN([C@@H](C)CO)C(=O)c2cc(NC(=O)Nc3ccc(C(F)(F)F)cc3)ccc2O1,-83*,100*,nt,0,100*,113*,19,8
C[C@@H]1CN([C@H](C)CO)C(=O)c2cc(/C=C/c3ccccc3)cnc2O[C@H]1CN(C)Cc1ccncc1,-11,113*,3,1,105*,66,14,30*
COc1ccc(S(=O)(=O)Nc2ccc3c(c2)CC(=O)N([C@H](C)CO)C[C@H](C)[C@@H](CN(C)Cc2ccccc2)O3)cc1,-35,99*,-6,0,104*,45,-10,-17
Cc1noc(C)c1S(=O)(=O)N(C)C[C@H]1Oc2ccc(NC(=O)NC(C)C)cc2CC(=O)N([C@H](C)CO)C[C@@H]1C,-6,14,0,0,nt,nt,nt,nt
CN(C)C(=O)c1ccc(-c2ccc3c(c2)[C@@H]2[C@@H](CCN2C(=O)C2CCCC2)[C@H](CO)N3C)cc1,-78,nt,nt,2,nt,nt,nt,nt
CCCNC(=O)[C@@H]1[C@@H](CO)[C@@H]2Cn3c(ccc(-c4ccc(F)cc4)c3=O)[C@H]1N2Cc1ccccc1F,-8,89,nt,-1,nt,nt,nt,nt
CN(C)CC#Cc1ccc([C@H]2[C@@H](CO)N3CCCCN(C(=O)Nc4cc(F)ccc4F)C[C@H]23)cc1,-40,109*,nt,5,96*,50,21,101*
O=C(O)C[C@@H]1C[C@@H]2c3cc(NC(=O)c4cccnc4)ccc3O[C@@H]2[C@H](CO)O1,4,nt,nt,nt,nt,nt,nt,nt
